According to ChEMBL document CHEMBL1149771, “Antimicrobial studies of 2,4-dichloro-5-fluorophenyl containing oxadiazoles” (2008):
In brackets after ≈: the same amount, converted by molar mass.

Columns and labels:
Assay type in all cases: functional
Staphylococcus aureus [1] = assay: Antibacterial activity against Staphylococcus aureus ATCC 25923 at 37 degC after 24 hrs by disc diffusion method
In short: (§1)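 Disc diffusion on nutrient agar. Plates were spread with 1–2 × […] c.f.u./ml inoculum (0.5 McFarland). Sterile 6.25 mm filter-paper discs were soaked in a known concentration of compound and placed on the agar. Plates were inverted and incubated 24 h at 37 °C. Inhibition zones (mm) were read against solvent and growth controls, with ciprofloxacin as reference.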

Escherichia coli [2] = assay: Antibacterial activity against Escherichia coli ATCC 25922 at 37 degC after 24 hrs by disc diffusion method; in short: as §1
Klebsiella pneumoniae [3] = assay: Antibacterial activity against Klebsiella pneumoniae ATCC 25922 at 37 degC after 24 hrs by disc diffusion method; in short: as §1
Pseudomonas aeruginosa [4] = assay: Antibacterial activity against Pseudomonas aeruginosa ATCC 27853 at 37 degC after 24 hrs by disc diffusion method; in short: as §1
Staphylococcus aureus [5] = assay: Antibacterial activity against Staphylococcus aureus ATCC 25923 at 37 degC after 24 hrs by broth dilution method; details: ATCC 25923, 24 h
In short: (§2)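 Broth dilution MIC. Nutrient broth held two-fold serial dilutions of compound and was inoculated with about 5 × 10⁵ c.f.u. of actively dividing bacteria. Cultures ran 24 h at 37 °C, with growth checked visually and spectrophotometrically. MIC was the lowest concentration arresting growth. Ciprofloxacin was the standard.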

Escherichia coli [6] = assay: Antibacterial activity against Escherichia coli ATCC 25922 at 37 degC after 24 hrs by broth dilution method; details: ATCC 25922, 24 h; in short: as §2
Klebsiella pneumoniae [7] = assay: Antibacterial activity against Klebsiella pneumoniae ATCC 25922 at 37 degC after 24 hrs by broth dilution method; details: recultured, in the assay text read “Klebsiella pneumoniae (recultured)” for “Klebsiella pneumoniae ATCC 25922”; in short: as §2
Pseudomonas aeruginosa [8] = assay: Antibacterial activity against Pseudomonas aeruginosa ATCC 27853 at 37 degC after 24 hrs by broth dilution method; details: ATCC 27853, 24 h; in short: as §2
Staphylococcus aureus [9] = assay: Antibacterial activity against Staphylococcus aureus ATCC 25923 at 35 degC after 18 to 24 hrs
In short: (§3)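 Bactericidal endpoint (MBC) taken from the broth-dilution MIC tubes. 0.1 ml from each tube was spread on agar plates and c.f.u. counted after 18–24 h. MBC was the lowest concentration completely killing the bacteria.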

Escherichia coli [10] = assay: Antibacterial activity against Escherichia coli ATCC 25922 at 35 degC after 18 to 24 hrs; in short: as §3
Klebsiella pneumoniae [11] = assay: Antibacterial activity against Klebsiella pneumoniae ATCC 25922 at 35 degC after 18 to 24 hrs; details: recultured, in the assay text read “Klebsiella pneumoniae (recultured)” for “Klebsiella pneumoniae ATCC 25922”; in short: as §3
Pseudomonas aeruginosa [12] = assay: Antibacterial activity against Pseudomonas aeruginosa ATCC 27853 at 35 degC after 18 to 24 hrs; in short: as §3
Candida albicans [13] = assay: Antifungal activity against Candida albicans at 37 degC after 3 to 4 days by agar dilution method
In short: (§4)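 Agar well diffusion for fungi, compounds in DMSO. Sabouraud agar was adjusted to pH 5.7 and lawned with a saline spore suspension (a loopful in 3 ml). Plates were dried 1 h at 37 °C, then wells were punched. Incubation was 3–4 days at 37 °C, with controls in triplicate. Inhibition zones were measured against controls, with griseofulvin as standard.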

Aspergillus fumigatus [14] = assay: Antifungal activity against Aspergillus fumigatus at 37 degC after 3 to 4 days by agar […] method; in short: as §4
Talaromyces marneffei [15] = assay: Antifungal activity against Penicillium marneffei at 37 degC after 3 to 4 days by agar […] method; in short: as §4
[16] = test system: Trichophyton mentagrophytes; assay: Antifungal activity against Trichophyton mentagrophytes at 37 degC after 3 to 4 days by agar dilution method; details: in the assay text read “agar diffusion method” for “agar dilution method”; in short: as §4
Candida albicans [17] = assay: Antifungal activity against Candida albicans at 35 degC after 48 hrs by broth dilution method
In short: (§5)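 Fungal MIC by broth dilution. Two-fold serial dilutions of compound in nutrient broth were inoculated with about 1.6 × 10⁴–6 × 10⁴ c.f.u./ml. Incubation was 48 h at 35 °C. MIC was the lowest concentration arresting fungal growth.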

Aspergillus fumigatus [18] = assay: Antifungal activity against Aspergillus fumigatus at 35 degC after 48 hrs by broth dilution method; in short: as §5
Talaromyces marneffei [19] = assay: Antifungal activity against Penicillium marneffei at 35 degC after 48 hrs by broth dilution method; in short: as §5
[20] = test system: Trichophyton mentagrophytes; assay: Antifungal activity against Trichophyton mentagrophytes at 35 degC after 48 hrs by broth dilution method; in short: as §5
Candida albicans [21] = assay: Antifungal activity against Candida albicans at 35 degC after 48 hrs
In short: (§6)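 Fungicidal endpoint (MFC). 0.1 ml from each broth-dilution tube was spread on agar plates and c.f.u. counted after 48 h at 35 °C. MFC was the lowest concentration killing 99.9% of the inoculum.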

Aspergillus fumigatus [22] = assay: Antifungal activity against Aspergillus fumigatus at 35 degC after 48 hrs; in short: as §6
Talaromyces marneffei [23] = assay: Antifungal activity against Penicillium marneffei at 35 degC after 48 hrs; in short: as §6
[24] = test system: Trichophyton mentagrophytes; assay: Antifungal activity against Trichophyton mentagrophytes at 35 degC after 48 hrs; in short: as §6

| Structure (SMILES) | inhibition zone (IZ) (Staphylococcus aureus [1]) [mm] | inhibition zone (IZ) (Escherichia coli [2]) [mm] | inhibition zone (IZ) (Klebsiella pneumoniae [3]) [mm] | inhibition zone (IZ) (Pseudomonas aeruginosa [4]) [mm] | MIC (Staphylococcus aureus [5]) [µg/mL] | MIC (Escherichia coli [6]) [µg/mL] | MIC (Klebsiella pneumoniae [7]) [µg/mL] | MIC (Pseudomonas aeruginosa [8]) [µg/mL] | MBC (Staphylococcus aureus [9]) [µg/mL] | MBC (Escherichia coli [10]) [µg/mL] | MBC (Klebsiella pneumoniae [11]) [µg/mL] | MBC (Pseudomonas aeruginosa [12]) [µg/mL] | inhibition zone (IZ) (Candida albicans [13]) [mm] | inhibition zone (IZ) (Aspergillus fumigatus [14]) [mm] | MIC (Candida albicans [17]) [µg/mL] | MIC (Aspergillus fumigatus [18]) [µg/mL] | MIC (Talaromyces marneffei [19]) [µg/mL] | MIC [20] [µg/mL] | MFC (Candida albicans [21]) [µg/mL] | MFC (Aspergillus fumigatus [22]) [µg/mL] | other results |
| --- | --- | --- | --- | --- | --- | --- | --- | --- | --- | --- | --- | --- | --- | --- | --- | --- | --- | --- | --- | --- | --- |
| Fc1cc(-c2nnc(COc3ccccc3Cl)o2)c(Cl)cc1Cl | 15 | 18 | 12 | 15 | 12.5 (≈ 33.5 µM) | 6.25 (≈ 16.7 µM) | 25 (≈ 66.9 µM) | 12.5 (≈ 33.5 µM) | 50 (≈ 134 µM) | 12.5 (≈ 33.5 µM) | 50 (≈ 134 µM) | 25 (≈ 66.9 µM) | 10 | 19 | 25 (≈ 66.9 µM) | 6.25 (≈ 16.7 µM) | > 100 | 12.5 (≈ 33.5 µM) | 50 (≈ 134 µM) | 12.5 (≈ 33.5 µM) | Activity (Talaromyces marneffei [15]): >100 µg/mL; inhibition zone (IZ) [16]: 12 mm; MFC (Talaromyces marneffei [23]): > 100 µg/mL; MFC [24]: 50 µg/mL (≈ 134 µM) |
| Cc1cc(Cl)ccc1OCc1nnc(-c2cc(F)c(Cl)cc2Cl)o1 | 20 | 24 | 19 | 29 | 6.25 (≈ 16.1 µM) | 6.25 (≈ 16.1 µM) | 6.25 (≈ 16.1 µM) | 6.25 (≈ 16.1 µM) | 6.25 (≈ 16.1 µM) | 12.5 (≈ 32.2 µM) | 6.25 (≈ 16.1 µM) | 6.25 (≈ 16.1 µM) | 28 | 25 | 6.25 (≈ 16.1 µM) | 6.25 (≈ 16.1 µM) | 6.25 (≈ 16.1 µM) | 6.25 (≈ 16.1 µM) | 6.25 (≈ 16.1 µM) | 6.25 (≈ 16.1 µM) | inhibition zone (IZ) (Talaromyces marneffei [15]): 19 mm; inhibition zone (IZ) [16]: 22 mm; MFC (Talaromyces marneffei [23]): 6.25 µg/mL (≈ 16.1 µM); MFC [24]: 25 µg/mL (≈ 64.5 µM) |
| Cc1ccccc1OCc1nnc(-c2cc(F)c(Cl)cc2Cl)o1 | 19 | 27 | 16 | 28 | 6.25 (≈ 17.7 µM) | 6.25 (≈ 17.7 µM) | 12.5 (≈ 35.4 µM) | 6.25 (≈ 17.7 µM) | 25 (≈ 70.8 µM) | 25 (≈ 70.8 µM) | 50 (≈ 142 µM) | 6.25 (≈ 17.7 µM) | 15 | 10 | 12.5 (≈ 35.4 µM) | 25 (≈ 70.8 µM) | 25 (≈ 70.8 µM) | > 100 | 25 (≈ 70.8 µM) | 100 (≈ 283 µM) | inhibition zone (IZ) (Talaromyces marneffei [15]): 8 mm; Activity [16]: >100 µg/mL; MFC (Talaromyces marneffei [23]): 100 µg/mL (≈ 283 µM); MFC [24]: > 100 µg/mL |
